Measurements: ChEMBL document CHEMBL2434874, “Synthesis and antiproliferative activity of benzofuran-based analogs of cercosporamide against non-small cell lung cancer cell lines” (Eur J Med Chem, 2013)

Legend:
A549 = assay: Cytotoxicity against human A549 cells expressing wild type p53 by MTT assay; type: functional, cell-based
[1] = Cytotoxicity against human NSCLC-N6 cells expressing mutant p53 by MTT assay; type: functional, cell-based
How it was run: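 Cells grown in RPMI 1640 and seeded in 96-well plates (NSCLC-N6 at 10⁵ cells/mL). Cells exposed to drug continuously. Growth measured colorimetrically by mitochondrial reduction of MTT to formazan, with solubilized formazan read at 570 nm. Eight replicates per concentration; control growth from 8 determinations.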

[2] = Homo sapiens, A549, read-out: IC50
[3] = Homo sapiens, NSCLC-N6, read-out: IC50

In the case of `COc1cc(OC)c2c(C)c(C=O)oc2c1`, the IC50 (A549; a549) is reported as “Not Active” and the IC50 ([1]; nsclc-n6) is reported as “Not Active”.
With `CCOC(=O)c1oc2c(C(N)=O)c(OC)cc(OC)c2c1C` the IC50 (A549; a549) was “Not Active” and the IC50 ([1]; nsclc-n6) was “Not Active”.
With `CCCNC(=O)c1oc2c(C(N)=O)c(OC)cc(OC)c2c1C` the IC50 (A549; [2]) was > 93.6 µM and the IC50 [1, 3] was > 93.6 µM.
In the case of `COc1cc(OC)c2c(C)c(C(N)=O)oc2c1C(N)=O`, the IC50 (A549; [2]) is reported as 39.4 µM and the IC50 [1, 3] is reported as 22.6 µM.
For `Cc1c(C=O)oc2c(C(N)=O)c(O)cc(O)c12`, the IC50 (A549; [2]) was 108 µM and the IC50 [1, 3] was 60.8 µM.
With `CCOC(=O)c1oc2cc(OCc3ccccc3)cc(OCc3ccccc3)c2c1C` the IC50 (A549; [2]) was > 72 µM and the IC50 [1, 3] was > 72 µM.
With `COc1cc(OC)c2c(C)c(C(=O)NCc3ccccc3)oc2c1C(N)=O` the IC50 (A549; [2]) was 54.8 µM and the IC50 [1, 3] was > 81.4 µM.
With `COc1cc(OC)c2c(C)c(C(=O)Nc3ccccn3)oc2c1C(N)=O` the IC50 (A549; [2]) was > 84.4 µM and the IC50 [1, 3] was > 84.4 µM.
In the case of `CCOC(=O)c1oc2c(C#N)c(OC)cc(OC)c2c1C`, the IC50 (A549; a549) is reported as “Not Active” and the IC50 ([1]; nsclc-n6) is reported as “Not Active”.
For `COc1cc(OC)c2c(C)c(C=O)oc2c1Br`, the IC50 (A549; [2]) was 49.5 µM and the IC50 ([1]; nsclc-n6) was “Not Active”.
With `COc1cc(OC)c2c(C)c(C=O)oc2c1C(N)=O` the IC50 (A549; [2]) was 63.8 µM and the IC50 [1, 3] was 44.4 µM.
In the case of `CCOC(=O)c1oc2c(Br)c(OC)cc(OC)c2c1C`, the IC50 (A549; [2]) is reported as > 87.4 µM and the IC50 [1, 3] is reported as > 87.4 µM.
For `CCOC(=O)c1oc2c(C(N)=O)c(OCc3ccccc3)cc(OCc3ccccc3)c2c1C`, the IC50 (A549; [2]) was < 7.2 µM and the IC50 [1, 3] was < 7.2 µM.
For `Cc1c(C=O)oc2cc(OCc3ccccc3)cc(OCc3ccccc3)c12`, the IC50 (A549; [2]) was > 80.6 µM and the IC50 [1, 3] was > 80.6 µM.
For `COc1cc(OC)c2c(C)c(C=O)oc2c1C#N`, the IC50 (A549; a549) was “Not Active” and the IC50 ([1]; nsclc-n6) was “Not Active”.
With `COc1cc(OC)c2c(C)c(C(=O)Nc3ccccc3)oc2c1C(N)=O` the IC50 (A549; [2]) was < 9.3 µM and the IC50 [1, 3] was < 9.3 µM.
In the case of `COc1cc(OC)c2c(C)c(C(=O)Nc3ccncc3)oc2c1C(N)=O`, the IC50 (A549; [2]) is reported as < 9.3 µM and the IC50 [1, 3] is reported as < 9.3 µM.
In the case of `CCOC(=O)c1oc2cc(OC)cc(OC)c2c1C`, the IC50 (A549; a549) is reported as “Not Active” and the IC50 ([1]; nsclc-n6) is reported as “Not Active”.
`CCOC(=O)c1oc2c(C(N)=O)c(O)cc(O)c2c1C` showed an IC50 (A549; [2]) of 24 µM and an IC50 [1, 3] of 32.9 µM.
For `Cc1c(C=O)oc2cc(O)cc(O)c12`, the IC50 (A549; a549) was “Not Active” and the IC50 ([1]; nsclc-n6) was “Not Active”.
Work on `CCOC(=O)c1oc2cc(O)cc(O)c2c1C` yielded an IC50 (A549; [2]) of 68.6 µM and an IC50 [1, 3] of 65.6 µM.
